From ChEMBL document CHEMBL4706573, “Synthesis and evaluation of thiophene based small molecules as potent inhibitors of Mycobacterium tuberculosis” (Eur J Med Chem, 2020)
In brackets after ≈: the same amount, converted by molar mass. Activity calls are given as the source filed them. The calls are words filed in the database; no cut-off is given here.

Experiments:
THP-1 = test: Cytotoxicity against human THP-1 cells assessed as reduction in cell viability measured after 96 hrs by WST1 assay; type: cell-based; conditions: thp-1, 96 h
How it was run: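 THP-1 cells seeded at 20,000/well with 20 ng/ml PMA for 48 h. Cells then washed and rested 24 h in RPMI with 10% FBS. Drug dilutions in RPMI complete medium added in triplicate for 96 h. Viability read by WST-1 reagent after a 30 min incubation.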

[1] = tested on: Mycobacterium tuberculosis; test: Antimycobacterial activity against Mycobacterium tuberculosis H37Rv after 10 to 14 days; type: functional; conditions: time 10-14 day
How it was run: (§1)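 MIC99 determined in whole cells, tested in triplicate with INH as the positive control. Strains were wild-type, pMV306, pMV306-pks13 and INH-resistant mc2 497. Susceptibility was scored relative to the parental strain: S where the MIC99 was at most 2x the parental MIC99.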

[2] = tested on: Mycobacterium tuberculosis; test: Antimycobacterial activity against Mycobacterium tuberculosis expressing pMV306 after 10 to 14 days; type: functional, organism-based; conditions: time 10-14 day; how it was run: as §1
[3] = tested on: Mycobacterium tuberculosis; test: Antimycobacterial activity against Mycobacterium tuberculosis expressing pMV306-pks13 after 10 to 14 days; type: functional, organism-based; conditions: time 10-14 day; how it was run: as §1
[4] = tested on: Mycobacterium tuberculosis; test: Antimycobacterial activity against Mycobacterium tuberculosis H37Rv; type: functional
[5] = Inhibition of N-terminal His-tagged Mycobacterium tuberculosis PtpB expressed in Escherichia coli BL21 (DE3)-CodonPlus cells using DiFMUP as substrate measured after 45 mins by spectrofluorimetric method
[6] = tested on: Mycobacterium tuberculosis; test: Antimycobacterial activity against Mycobacterium tuberculosis H37Ra measured up to 7 days; type: functional; conditions: 168 h, time day <=7

SMILES | Activity (THP-1) | MIC99 [1] | also measured
CCOC(=O)c1cc(-c2ccccc2)sc1NC(=O)c1cccnc1 | > 50 µM | > 10 µM | –
CCOC(=O)c1cc(-c2ccccc2)sc1NC(=O)N1CCN(C)CC1 | > 50 µM | > 10 µM | –
CCOC(=O)c1cc(-c2ccccc2)sc1NC(C)=O | > 50 µM | > 10 µM | –
COC(=O)c1cc(-c2ccc(F)cc2)sc1NC(=O)CCl | > 50 µM | 0.78 µM (≈ 0.256 µg/mL) | Activity [2]: Active; Activity [3]: Active
CCOC(=O)c1cc(-c2ccccc2)sc1NC(=O)NC(C)C | > 50 µM | 1.56 µM (≈ 0.519 µg/mL) | –
CCOC(=O)c1cc(-c2ccccc2)sc1NC(=O)c1ccc(F)cc1 | > 50 µM | > 10 µM | –
CCOC(=O)c1cc(-c2ccccc2)sc1NC(=O)c1ccccc1 | > 50 µM | > 10 µM | –
COC(=O)c1cc(-c2ccc(C(F)(F)F)cc2)sc1NC(=O)CCl | > 50 µM | 0.39 µM (≈ 0.147 µg/mL) | Activity [2]: Active; Activity [3]: Active
COC(=O)c1cc(-c2cccc(F)c2)sc1NC(=O)CCl | > 50 µM | 0.19 µM (≈ 0.0623 µg/mL) | Activity [2]: Active; Activity [3]: Active
CCOC(=O)c1cc(-c2ccccc2)sc1NC(=O)N1CCCCC1 | > 50 µM | > 10 µM | –
CCOC(=O)c1cc(-c2ccccc2)sc1NC(=O)Cc1ccccc1 | > 50 µM | > 10 µM | –
CO[C@H]1/C=C/O[C@@]2(C)Oc3c(C)c(O)c4c(O)c(c(/C=N/N5CCN(C)CC5)c(O)c4c3C2=O)NC(=O)/C(C)=C\C=C\[C@H](C)[C@H](O)[C@@H](C)[C@@H](O)[C@@H](C)[C@H](OC(C)=O)[C@@H]1C [RIFAMPIN] | – | 0.007 µM (≈ 0.00576 µg/mL) | –
CCOC(=O)c1c(NC(=O)c2c(F)c(F)c(F)c(F)c2F)sc2c1CCCCC2 | – | – | MIC [4]: 1 µM (≈ 0.433 µg/mL)
CCOC(=O)c1c(NC(=O)c2c(F)c(F)c(F)c(F)c2F)sc(C(N)=O)c1C | – | – | MIC [4]: 0.5 µM (≈ 0.211 µg/mL)
CCOC(=O)c1cc(-c2ccccc2)sc1NC(=O)N(CC)CC | > 50 µM | 3.12 µM (≈ 1.08 µg/mL) | –
CCN(CC)C(=O)Nc1sc(-c2ccc(F)cc2)cc1C(=O)OC | > 50 µM | > 10 µM | –
CCOC(=O)c1cc(-c2ccccc2)sc1NC(=O)NCc1ccccc1 | > 50 µM | > 10 µM | –
O=C(O)C(=O)N(Cc1cccc(Cl)c1)Cc1ccc(S(=O)(=O)NCCC(c2ccccc2)c2ccccc2)s1 | – | – | IC50 [5]: 400 nM
CCOC(=O)c1cc(-c2ccccc2)sc1N | > 50 µM | > 10 µM | –
COc1ccc([C@@H](c2ccc(OCCN(C(C)C)C(C)C)cc2)c2cccs2)cc1 | – | – | MIC [6]: 3.12 µM (≈ 1.32 µg/mL)
